# Experimental data from PubChem BioAssay.
# The source made the active and inactive calls.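 The calls were made as follows, unless noted: active = viability at or below 10% of carrier control in both of two separate runs; inconclusive = viability at or below 10% in only one of the two runs; inactive = the rest.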
# What was measured:
# [1] = biological target: Pantothenate synthetase (Mycobacterium tuberculosis (strain ATCC 25618 / H37Rv)) (UniProt P9WIL5); experiment: Coupled enzyme confirmation of inhibitors against recombinant Mtb PanC (AID 375; call rule not given here;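 also: 0% = full reaction with vehicle and 100% = no enzyme background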); settings: coupled enzyme assay; at 10 µM, stronger effect = higher value
# [2] = reduced viability of SK-BR-3 breast cancer cells – cell-based, 24 h, human, pilot screen (AID 572); settings: SK-BR-3 viability, CellTiter-Glo luminescence, at 10 µM, stronger effect = lower value;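 also: compound exposure lasted between 18 and 24 h rather than exactly 24 h; 100% = carrier-treated control wells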
# [3] = HUVEC growth inhibition – cell-based, human, primary screen (AID 575;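 active = viability at or below 30% in both replicate assays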;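 also: 100% = median of untreated cell wells with 0.1% DMSO on each plate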); settings: HUVEC proliferation, CellTiter-Glo luminescence, 72 h; at 10 µM; stronger effect = lower value
# Method in brief: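 Test system – primary HUVEC, no more than 12 passages · Dosing – one dose, 10 µM final, 0.1% DMSO · Times – 72 h treatment at 37 °C · Measured by – ATP-based CellTiter-Glo luminescent read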
# [4] = H69AR cell proliferation blockers – human, duplicate replicates, primary screen (AID 580;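 active = viability at or under a set limit in both replicates, limit being median viability minus 3 SD, cut at about 48% in these data, passing the limit was not always enough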;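 also: 100% = mean luminescence of untreated wells and 0% = no signal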); settings: H69AR lung tumor cells viability, ATP luminescence, 72 h; at 10 µM; stronger effect = lower value
# [5] = MRP1 drug-resistance reversers in H69AR cells – cell-based, doxorubicin co-treatment, pilot screen (AID 601;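 active = viability loss from added drug above about 55%, and viability with drug at most 40%, in both replicates, limit read from the data, passing the limit was not always enough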); settings: CellTiter-Glo, 72 h, at 10 µM; for differential viability (reversal): stronger effect = higher value
# [6] = yeast transport mutant growth inhibition pilot in 384-well plates, post-Golgi transport modulator project (AID 636; in the data active = inhibition above about 31%); settings: absorbance 615 nm, about 18 h, stronger effect = higher value
# [7] = growth suppression of yeast trafficking mutant, preliminary HTS, modulators of trafficking downstream of Golgi apparatus project, 1536-format plate, OD 615 nm (AID 637; in the data active = inhibition above about 30%); settings: yeast transport mutant growth, absorbance 615 nm, 18 h; stronger effect = higher value
# [8] = H69AR cells + 2 uM doxorubicin, measured here: viability with 2 uM doxorubicin, stronger effect = lower value
# [9] = H69AR cells, compound alone cytotoxicity
# Pantothenate synthetase (Mycobacterium tuberculosis (strain ATCC 25618 / H37Rv)), sequence (P9WIL5 whole entry, looked up): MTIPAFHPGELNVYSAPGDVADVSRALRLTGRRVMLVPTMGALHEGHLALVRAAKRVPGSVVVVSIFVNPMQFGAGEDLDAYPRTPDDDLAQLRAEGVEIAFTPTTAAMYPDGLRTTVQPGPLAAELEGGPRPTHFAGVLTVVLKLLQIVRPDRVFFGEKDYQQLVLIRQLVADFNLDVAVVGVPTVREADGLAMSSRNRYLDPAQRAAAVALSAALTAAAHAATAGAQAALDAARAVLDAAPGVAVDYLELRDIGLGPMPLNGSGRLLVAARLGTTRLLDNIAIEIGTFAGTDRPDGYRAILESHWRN
Compound,inhibition [1],viability [2],viability [3],viability [4],differential viability (reversal) ([5]; H69AR cells + 2 uM doxorubicin),"viability [5, 8] [%]","viability [5, 9] [%]",inhibition [6],inhibition [7]
c1ccc2c(c1)[nH]c1cnccc12,0% (inactive),100% (inactive),70.2% (inactive),83% (inactive),2.26% (inactive),80.7,83,-0.78% (inactive),0.5% (inactive)
NCC(CC(=O)O)c1ccc(Cl)cc1 (centres undefined),0% (inactive),83% (inactive),78.3% (inactive),106% (inactive),-1.38% (inactive),107,106,-1.43% (inactive),4.67% (inactive)
CCOC(=O)c1cc2c(cn1)[nH]c1ccccc12,6% (inactive),122% (inactive),89.3% (inactive),88% (inactive),3.16% (inactive),84.8,88,-0.91% (inactive),-3.17% (inactive)
CCOC(=O)C1SC2(C(F)F)CC1(O)c1c(c(OC)c3occc3c1OC)O2 (centres undefined),0% (inactive),91% (inactive),93.3% (inactive),104% (inactive),22.9% (inactive),80.9,104,-4.73% (inactive),0.73% (inactive)
CC[C@@H](CO)NC(=O)[C@@H]1C=C2c3cccc4c3c(cn4C)C[C@H]2N(C)C1,7% (inactive),147% (inactive),96.8% (inactive),95.4% (inactive),-1.17% (inactive),96.6,95.4,1.17% (inactive),-2% (inactive)
O=C(O)Cn1cc(C(=O)c2ccccc2)c2ccccc21,0% (inactive),89% (inactive),104% (inactive),94.7% (inactive),-1.34% (inactive),96,94.7,-7.07% (inactive),-0.36% (inactive)
